Test results from ChEMBL document CHEMBL2010753, “Free radical scavenging and antiproliferative properties of Biginelli adducts” (2012).
≈ marks a conversion by molar mass, not a printed value. Calls of active or inactive are those of the source. The calls are words filed in the database; no cut-off is given here.

Assays:
Type in all cases: functional
[1] = Antioxidant activity assessed as scavenging of DPPH at 160 uM after 30 mins by spectrophotometry
U-251 = assay: Growth inhibition of human U251 cells after 48 hrs by sulforhodamine B assay; details: U-251, 48 h
[2] = Growth inhibition of human NCI-ADR-RES cells after 48 hrs by sulforhodamine B assay
786-0 = assay: Growth inhibition of human 786-0 cells after 48 hrs by sulforhodamine B assay; details: 786-0, 48 h
NCI-H460 = assay: Growth inhibition of human NCI-H460 cells after 48 hrs by sulforhodamine B assay; details: NCI-H460, 48 h
PC-3 = assay: Growth inhibition of human PC3 cells after 48 hrs by sulforhodamine B assay; details: PC-3, 48 h
OVCAR-3 = assay: Growth inhibition of human OVCAR3 cells after 48 hrs by sulforhodamine B assay; details: OVCAR-3, 48 h
HT-29 = assay: Growth inhibition of human HT-29 cells after 48 hrs by sulforhodamine B assay; details: HT-29, 48 h
[3] = Antioxidant activity assessed as concentration required for 50% DPPH scavenging activity after 30 mins by spectrophotometry
[4] = Antioxidant activity assessed as scavenging of DPPH at 29.7 uM up to 10 mins by spectrophotometry
Summary of the method: (§1)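 Kinetic run: reaction medium with 10 nmol DPPH radicals in ethanol and compound at the stated concentration, DPPH scavenging followed over time up to 10 min. Three independent experiments, each in triplicate.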

[5] = Antioxidant activity assessed as concentration required for 50% DPPH scavenging activity after 30 mins by spectrophotometry relative to monastrol
[6] = Antioxidant activity assessed as scavenging of DPPH at 20.3 uM after 1 min by spectrophotometry relative to resveratrol
[7] = Antioxidant activity assessed as scavenging of DPPH at 20.3 uM up to 10 mins by spectrophotometry; summary of the method: as §1
[8] = Antioxidant activity assessed as concentration required to scavenge 50% superoxide anions after 10 mins by spectrophotometry
[9] = Antioxidant activity assessed as scavenging of DPPH at 24.2 uM up to 10 mins by spectrophotometry; summary of the method: as §1
[10] = Antioxidant activity assessed as scavenging of DPPH at 34.4 uM up to 10 mins by spectrophotometry; summary of the method: as §1
[11] = Antioxidant activity assessed as scavenging of superoxide anions after 10 mins by spectrophotometry
Summary of the method: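 Superoxide generated photochemically in 50 mM phosphate buffer pH 7.8 with 13 mM L-methionine, 75 μM nitroblue tetrazolium, 100 μM EDTA, 2 μM riboflavin. Compound at 0–200 μM (12.5–200 μM tested), fluorescent light 10 min at 25 °C; dark-kept mixtures as controls; read at 575 nm. Triplicates in three independent experiments.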

Row | Compound | Activity [1] | GI50 (U-251) [µg/mL] | GI50 [2] [µg/mL] | GI50 (786-0) [µg/mL] | GI50 (NCI-H460) [µg/mL] | GI50 (PC-3) [µg/mL] | GI50 (OVCAR-3) [µg/mL] | GI50 (HT-29) [µg/mL] | IC50 [3] [µM] | Activity [4] [pmol] | fold change (FC) [5] | fold change (FC) [6] | Activity [7] [pmol] | Activity [8] [µM] | Activity [9] [pmol] | Activity [10] | Activity [11]
1 | CCOC(=O)C1=C(C)NC(=S)NC1c1ccc(OC)cc1 (centres undefined) | inactive | 29 (≈ 94.7 µM) | 3.2 (≈ 10.4 µM) | 25.9 (≈ 84.5 µM) | 31.4 (≈ 102 µM) | 5.5 (≈ 18 µM) | 0.99 (≈ 3.23 µM) | 30.6 (≈ 99.9 µM) |  |  |  |  |  |  |  |  | 
2 | CCOC(=O)C1=C(C)NC(=O)NC1c1ccc(O)cc1 (centres undefined) | inactive | 4.2 (≈ 15.2 µM) | 3.2 (≈ 11.6 µM) | 25.8 (≈ 93.4 µM) | 40.6 (≈ 147 µM) | 136 (≈ 492 µM) | 27.3 (≈ 98.8 µM) | 28.7 (≈ 104 µM) |  |  |  |  |  |  |  |  | 
3 | CCOC(=O)C1=C(C)NC(=S)NC1c1ccc(O)c(O)c1 (centres undefined) | Active | 26.5 (≈ 85.9 µM) | 24.3 (≈ 78.8 µM) | 28.3 (≈ 91.8 µM) | 31.7 (≈ 103 µM) | 25 (≈ 81.1 µM) | 25 (≈ 81.1 µM) | 22.7 (≈ 73.6 µM) | 29.7 | 413 | 37 |  |  |  |  |  | 
4 | CCOC(=O)C1=C(C)NC(=S)NC1c1ccc(F)cc1 (centres undefined) | inactive | 28.3 (≈ 96.1 µM) | 26.1 (≈ 88.7 µM) | 24.5 (≈ 83.2 µM) | 14.2 (≈ 48.2 µM) | 1.7 (≈ 5.78 µM) | 24.7 (≈ 83.9 µM) | 26.5 (≈ 90 µM) |  |  |  |  |  |  |  |  | 
5 | CCOC(=O)C1=C(C)NC(=O)NC1c1ccc(O)c(OC)c1 (centres undefined) | 65% | 4.5 (≈ 14.7 µM) | 0.25 (≈ 0.816 µM) | 17.5 (≈ 57.1 µM) | 126 (≈ 410 µM) | 46.3 (≈ 151 µM) | 1.7 (≈ 5.55 µM) | 28.1 (≈ 91.7 µM) | 105 |  |  |  |  |  |  |  | 
6 | CCOC(=O)C1=C(C)NC(=S)NC1c1ccc(O)c(OC)c1 (centres undefined) | 65% | 88.3 (≈ 274 µM) | 59.7 (≈ 185 µM) | 30 (≈ 93.1 µM) | 180 (≈ 560 µM) | 72.6 (≈ 225 µM) | 11 (≈ 34.1 µM) | 34.9 (≈ 108 µM) | 104 |  |  |  |  |  |  |  | 
7 | CCOC(=O)C1=C(C)NC(=S)NC1C1CCCCC1 (centres undefined) | inactive | 25.2 (≈ 89.2 µM) | 24.1 (≈ 85.3 µM) | 4.2 (≈ 14.9 µM) | 3.5 (≈ 12.4 µM) | 0.46 (≈ 1.63 µM) | 2.2 (≈ 7.79 µM) | 25.2 (≈ 89.2 µM) |  |  |  |  |  |  |  |  | 
8 | CCCC1NC(=S)NC(C)=C1C(=O)OCC (centres undefined) | inactive | 29.2 (≈ 120 µM) | 40.3 (≈ 166 µM) | 27.7 (≈ 114 µM) | 22.5 (≈ 92.8 µM) | 42.4 (≈ 175 µM) | 38.1 (≈ 157 µM) | 50.4 (≈ 208 µM) |  |  |  |  |  |  |  |  | 
9 | CCOC(=O)C1=C(C)NC(=O)NC1c1ccc(O)c(O)c1 (centres undefined) | Active | 0.25 (≈ 0.855 µM) | 2.1 (≈ 7.18 µM) | 20.7 (≈ 70.8 µM) | 34 (≈ 116 µM) | 18.2 (≈ 62.3 µM) | 1.6 (≈ 5.47 µM) | 37.8 (≈ 129 µM) | 20.3 |  | 37 | 2 | 488 | 33 |  |  | 
10 | CCOC(=O)C1=C(C)NC(=O)NC1c1cccc(O)c1 (centres undefined) | inactive | 5.1 (≈ 18.5 µM) | 11.7 (≈ 42.3 µM) | 26.3 (≈ 95.2 µM) | 42 (≈ 152 µM) | 34.7 (≈ 126 µM) | 6 (≈ 21.7 µM) | 27.1 (≈ 98.1 µM) |  |  |  |  |  |  |  |  | 
11 | CCOC(=O)C1=C(C)NC(=S)NC1c1cc(OC)c(O)c(OC)c1 (centres undefined) | Active | 0.77 (≈ 2.18 µM) | 25 (≈ 70.9 µM) | 13.4 (≈ 38 µM) | 65.6 (≈ 186 µM) | 19 (≈ 53.9 µM) | 1.9 (≈ 5.39 µM) | 28.2 (≈ 80 µM) | 24.2 |  | 37 |  |  | 78 | 370 |  | 
12 | CCOC(=O)C1=C(C)NC(=S)NC1c1ccc2c(c1)OCO2 (centres undefined) | inactive | 25.9 (≈ 80.8 µM) | 57.1 (≈ 178 µM) | 27 (≈ 84.3 µM) | 27 (≈ 84.3 µM) | 13.4 (≈ 41.8 µM) | 55.3 (≈ 173 µM) | 31.4 (≈ 98 µM) |  |  |  |  |  |  |  |  | 
13 | CCOC(=O)C1=C(C)NC(=S)NC1c1ccc(O)cc1 (centres undefined) | inactive | 77.2 (≈ 264 µM) | 83.6 (≈ 286 µM) | 27.5 (≈ 94.1 µM) | > 250 | 47.6 (≈ 163 µM) | 37.7 (≈ 129 µM) | > 250 |  |  |  |  |  |  |  |  | 
14 | CCOC(=O)C1=C(C)NC(=S)NC1c1ccc(SC)cc1 (centres undefined) | inactive | 6 (≈ 18.6 µM) | 35.7 (≈ 111 µM) | 5.3 (≈ 16.4 µM) | 21.6 (≈ 67 µM) | 23.6 (≈ 73.2 µM) | 8.5 (≈ 26.4 µM) | 17.2 (≈ 53.3 µM) |  |  |  |  |  |  |  |  | 
15 | CCOC(=O)C1=C(C)NC(=O)NC1C1CCCCC1 (centres undefined) | inactive | 142 (≈ 533 µM) | > 250 | > 250 | > 250 | > 250 | > 250 | > 250 |  |  |  |  |  |  |  |  | 
16 | CCOC(=O)C1=C(C)NC(=S)NC1c1cccc(OC)c1 (centres undefined) | inactive | 28.1 (≈ 91.7 µM) | 25.6 (≈ 83.6 µM) | 24.9 (≈ 81.3 µM) | 29.2 (≈ 95.3 µM) | 10.2 (≈ 33.3 µM) | 1.3 (≈ 4.24 µM) | 28.3 (≈ 92.4 µM) |  |  |  |  |  |  |  |  | 
17 | CCOC(=O)C1=C(C)NC(=O)NC1c1ccccc1 (centres undefined) | inactive | > 250 | > 250 | > 250 | 28.9 (≈ 111 µM) | > 250 | > 250 | > 250 |  |  |  |  |  |  |  |  | 
18 | CCOC(=O)C1=C(C)NC(=O)NC1c1ccc(F)cc1 (centres undefined) | inactive | 23.5 (≈ 84.4 µM) | 3.6 (≈ 12.9 µM) | 24.7 (≈ 88.8 µM) | 28.1 (≈ 101 µM) | 3.1 (≈ 11.1 µM) | 27.1 (≈ 97.4 µM) | 25.3 (≈ 90.9 µM) |  |  |  |  |  |  |  |  | 
19 | Oc1ccc(/C=C/c2cc(O)cc(O)c2)cc1 | Active |  |  |  |  |  |  |  |  |  |  |  |  | 121 |  | Active | Dose-dependent effect
20 | COc1cccc2c1C(=O)c1c(O)c3c(c(O)c1C2=O)C[C@@](O)(C(=O)CO)C[C@@H]3O[C@H]1C[C@H](N)[C@H](O)[C@H](C)O1 [DOXORUBICIN] |  | 0.068 (≈ 0.125 µM) | 0.14 (≈ 0.258 µM) | 0.18 (≈ 0.331 µM) | < 0.025 | 0.24 (≈ 0.442 µM) | 0.27 (≈ 0.497 µM) | 0.27 (≈ 0.497 µM) |  |  |  |  |  |  |  |  | 
21 | CCOC(=O)C1=C(C)NC(=S)NC1c1ccccc1 (centres undefined) | inactive | 26.6 (≈ 96.3 µM) | 27.4 (≈ 99.1 µM) | 27.7 (≈ 100 µM) | 28 (≈ 101 µM) | 42.2 (≈ 153 µM) | 27.7 (≈ 100 µM) | 29.8 (≈ 108 µM) |  |  |  |  |  |  |  |  | 
22 | CCOC(=O)C1=C(C)NC(=S)N[C@H]1c1cccc(O)c1 [S-MENASTROL] | inactive | 24 (≈ 82.1 µM) | 22.2 (≈ 75.9 µM) | 4 (≈ 13.7 µM) | 10.6 (≈ 36.3 µM) | 5.6 (≈ 19.2 µM) | 14.4 (≈ 49.3 µM) | 29.6 (≈ 101 µM) |  |  |  |  |  |  |  |  | 
23 | CCOC(=O)C1=C(C)NC(=O)NC1c1ccc2c(c1)OCO2 (centres undefined) | inactive | 34.9 (≈ 115 µM) | 15.5 (≈ 50.9 µM) | 26.3 (≈ 86.4 µM) | 48.9 (≈ 161 µM) | 83.1 (≈ 273 µM) | 32.4 (≈ 106 µM) | 29.9 (≈ 98.3 µM) |  |  |  |  |  |  |  |  | 
24 | CCOC(=O)C1=C(C)NC(=O)NC1c1ccc(SC)cc1 (centres undefined) | inactive | 8 (≈ 26.1 µM) | 2.7 (≈ 8.81 µM) | 2.5 (≈ 8.16 µM) | 3.6 (≈ 11.7 µM) | 9.5 (≈ 31 µM) | 10 (≈ 32.6 µM) | 10.2 (≈ 33.3 µM) |  |  |  |  |  |  |  |  | 
25 | CCOC(=O)C1=C(C)NC(=O)NC1c1ccc(OC)cc1 (centres undefined) | inactive | 11.6 (≈ 40 µM) | 5.7 (≈ 19.6 µM) | 24.8 (≈ 85.4 µM) | > 250 | 26.5 (≈ 91.3 µM) | 8 (≈ 27.6 µM) | 28.3 (≈ 97.5 µM) |  |  |  |  |  |  |  |  | 
